Data set [1] deals with T1, Cytochrome P450 26A1 (Homo sapiens, UniProt O43174).
T1 sequence (O43174 whole entry): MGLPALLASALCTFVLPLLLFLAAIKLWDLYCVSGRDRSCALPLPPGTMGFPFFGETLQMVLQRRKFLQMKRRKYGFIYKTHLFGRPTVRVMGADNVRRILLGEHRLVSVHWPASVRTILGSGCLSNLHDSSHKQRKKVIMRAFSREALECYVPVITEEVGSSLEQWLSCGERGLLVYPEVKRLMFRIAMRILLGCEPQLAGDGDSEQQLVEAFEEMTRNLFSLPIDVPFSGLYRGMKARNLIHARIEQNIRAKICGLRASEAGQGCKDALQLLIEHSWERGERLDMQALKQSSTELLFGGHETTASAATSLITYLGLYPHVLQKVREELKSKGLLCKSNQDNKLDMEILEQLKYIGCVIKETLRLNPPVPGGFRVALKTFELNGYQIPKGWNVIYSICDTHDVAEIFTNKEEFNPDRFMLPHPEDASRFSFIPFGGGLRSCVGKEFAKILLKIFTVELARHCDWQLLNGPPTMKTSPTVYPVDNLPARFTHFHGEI
Kind of data set: Inhibition of human CYP26A1 assessed using [11,12-3H]ATRA as substrate by scintillation counting. The gist of the method: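 CYP26 source: microsomes from MCF-7 cells pretreated 24 h with ATRA to induce CYP26, isolated by differential centrifugation. 50 μg microsomal protein in 50 mM Tris pH 7.4, 150 mM KCl, 10 mM MgCl₂, 0.02% BSA, 2 mM NADPH, 10 nM ATRA plus 0.1 μCi ³H-ATRA. Inhibitor 1–1000 nM, 1 h at 37 °C. Acetonitrile quench, retinoids resolved on C18 HPLC.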

Data set [2] deals with T2, CYP1A2 (Homo sapiens, UniProt P05177).
T2 sequence (P05177 whole entry): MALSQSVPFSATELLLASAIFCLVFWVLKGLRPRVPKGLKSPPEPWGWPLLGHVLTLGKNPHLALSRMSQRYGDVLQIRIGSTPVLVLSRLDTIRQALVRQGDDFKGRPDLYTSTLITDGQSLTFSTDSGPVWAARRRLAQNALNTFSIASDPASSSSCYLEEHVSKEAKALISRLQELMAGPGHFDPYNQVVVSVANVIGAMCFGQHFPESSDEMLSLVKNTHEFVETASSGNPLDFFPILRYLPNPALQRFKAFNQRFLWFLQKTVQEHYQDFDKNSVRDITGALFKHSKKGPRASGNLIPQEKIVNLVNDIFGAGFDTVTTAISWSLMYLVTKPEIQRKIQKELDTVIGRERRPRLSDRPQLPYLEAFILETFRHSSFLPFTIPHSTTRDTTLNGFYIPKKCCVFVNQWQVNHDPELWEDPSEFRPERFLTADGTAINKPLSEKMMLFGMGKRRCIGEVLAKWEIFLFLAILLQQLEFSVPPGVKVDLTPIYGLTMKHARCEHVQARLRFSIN
Kind of data set: Inhibition of CYP1A2 in human liver microsomes at 0.4 uM. Type of data set: ADME, Microsome.

For data set [3], the target named is CYP3A4 (Homo sapiens, UniProt P08684). Kind of data set: Inhibition of CYP3A4 in human liver microsomes at 0.4 uM. Type of data set: ADME, Microsome. (In general: Microsomes from liver hold many membrane-bound enzymes, among them those of drug oxidation.)
Chain of CYP3A4 (P08684 whole entry): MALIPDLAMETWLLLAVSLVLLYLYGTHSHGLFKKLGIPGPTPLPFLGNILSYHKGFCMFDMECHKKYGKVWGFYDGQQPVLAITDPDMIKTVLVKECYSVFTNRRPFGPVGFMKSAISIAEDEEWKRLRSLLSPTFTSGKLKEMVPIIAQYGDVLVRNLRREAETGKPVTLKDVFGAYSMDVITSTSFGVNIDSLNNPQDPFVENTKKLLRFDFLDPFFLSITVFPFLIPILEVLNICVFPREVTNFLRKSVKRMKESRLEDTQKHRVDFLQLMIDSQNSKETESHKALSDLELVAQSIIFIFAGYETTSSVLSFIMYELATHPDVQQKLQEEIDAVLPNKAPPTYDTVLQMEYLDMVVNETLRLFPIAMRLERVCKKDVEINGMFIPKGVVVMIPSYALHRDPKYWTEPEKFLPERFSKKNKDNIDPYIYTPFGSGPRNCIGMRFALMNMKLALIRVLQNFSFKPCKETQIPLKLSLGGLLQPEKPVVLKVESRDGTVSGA
Data set [4] addresses CYP2C9 (Homo sapiens, UniProt P11712). Kind of data set: Inhibition of CYP2C9 in human liver microsomes at 0.4 uM. Type of data set: ADME, Microsome.
The target in data set [5] is CYP2C19 (Homo sapiens, UniProt P33261). Put plainly: Inhibition of CYP2C19 in human liver microsomes at 0.4 uM. Type of data set: ADME, Microsome.
Chain of CYP2C19 (P33261 whole entry): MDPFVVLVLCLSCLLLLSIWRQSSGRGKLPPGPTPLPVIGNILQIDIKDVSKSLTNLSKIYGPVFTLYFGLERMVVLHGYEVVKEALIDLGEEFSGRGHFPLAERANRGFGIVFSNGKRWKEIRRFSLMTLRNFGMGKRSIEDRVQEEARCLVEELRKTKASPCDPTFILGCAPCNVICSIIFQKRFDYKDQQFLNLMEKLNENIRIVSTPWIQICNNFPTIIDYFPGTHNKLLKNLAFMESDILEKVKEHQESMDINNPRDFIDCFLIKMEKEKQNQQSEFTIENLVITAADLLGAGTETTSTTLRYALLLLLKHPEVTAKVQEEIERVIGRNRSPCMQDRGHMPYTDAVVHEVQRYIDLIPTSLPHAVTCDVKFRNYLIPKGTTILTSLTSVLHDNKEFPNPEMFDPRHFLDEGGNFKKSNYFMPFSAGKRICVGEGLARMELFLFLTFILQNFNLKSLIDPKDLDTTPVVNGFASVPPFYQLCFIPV
The target of data set [6] is CYP2D6 (Homo sapiens, UniProt P10635). Kind of data set: Inhibition of CYP2D6 in human liver microsomes at 0.4 uM. Type of data set: ADME, Microsome.
Chain of CYP2D6 (P10635 whole entry): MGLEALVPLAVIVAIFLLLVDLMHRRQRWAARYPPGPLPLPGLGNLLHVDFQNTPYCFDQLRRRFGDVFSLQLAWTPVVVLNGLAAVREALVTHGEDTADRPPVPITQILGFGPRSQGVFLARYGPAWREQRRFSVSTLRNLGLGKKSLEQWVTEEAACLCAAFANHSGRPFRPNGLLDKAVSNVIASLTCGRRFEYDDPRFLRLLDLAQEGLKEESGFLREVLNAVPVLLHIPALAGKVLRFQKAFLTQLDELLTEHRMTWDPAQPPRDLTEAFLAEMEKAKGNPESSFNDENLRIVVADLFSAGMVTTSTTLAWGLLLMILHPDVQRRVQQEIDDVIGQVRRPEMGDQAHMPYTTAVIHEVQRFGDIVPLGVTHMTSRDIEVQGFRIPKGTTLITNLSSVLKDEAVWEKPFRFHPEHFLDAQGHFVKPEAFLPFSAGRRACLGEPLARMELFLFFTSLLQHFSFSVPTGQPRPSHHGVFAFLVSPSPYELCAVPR
Data set [7] relates to SH-SY5Y. Put plainly: Increase in CYP26A1 mRNA expression in human SH-SY5Y cells at 1 uM after 72 hrs by RT-PCR analysis in the presence of 0.1 uM all-trans-retinoic acid. Type of data set: functional. The gist of the method:
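SH-SY5Y cells grown in RPMI 1640 with 10% FCS and 2 mM L-glutamine. Treated 72 h with 0.1 μM ATRA plus inhibitor at 1 μM; inhibitors in ethanol diluted in medium. Total RNA reverse transcribed for TaqMan real-time PCR of CYP26A1, normalized to β-actin. Fold increase relative to cells given […]; mean ± SD, n = 6.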

Data set [8] addresses Cytochrome P450 2C9 (Homo sapiens, UniProt P11712). Kind of data set: Inhibition of CYP2C9 in human liver microsomes. The class given is ADME, Microsome.
Data set [9] is described as follows: Half-life in human liver microsomes. Type of data set: ADME, Microsome.
Data set [10] concerns the target T3, Cytochrome P450 1A2 (Homo sapiens, UniProt P05177).
T3 sequence (P05177 whole entry): T2 sequence (P05177 whole entry)
Put plainly: Inhibition of CYP1A2 in human liver microsomes. Type of data set: ADME, Microsome.

The target in data set [11] is Cytochrome P450 3A4 (Homo sapiens, UniProt P08684). Put plainly: Inhibition of CYP3A4 in human liver microsomes. Type of data set: ADME, Microsome.
Chain of Cytochrome P450 3A4 (P08684 whole entry): as the sequence (P08684 whole entry) above
For data set [12], the target named is Cytochrome P450 2C19 (Homo sapiens, UniProt P33261). Put plainly: Inhibition of CYP2C19 in human liver microsomes. The class given is ADME, Microsome.
Chain of Cytochrome P450 2C19 (P33261 whole entry): as the sequence (P33261 whole entry) above
The target in data set [13] is Cytochrome P450 2D6 (Homo sapiens, UniProt P10635). Kind of data set: Inhibition of CYP2D6 in human liver microsomes. The class given is ADME, Microsome.
Chain of Cytochrome P450 2D6 (P10635 whole entry): as the sequence (P10635 whole entry) above
In data set [14] the target is T1, Cytochrome P450 26A1. Kind of data set: Inhibition of CYP26 in human MCF-7 cell microsomes.

Activity calls are given as the source filed them. Bounds are passed on as bounds.

One may read the IC50 as the point on the concentration scale where inhibition reaches its midpoint. Read a high IC50 as weaker potency. Usually inhibition stands for the relative decrease from the control value, in per cent. For orientation: half-life means the time needed for the level to fall by half in the phase considered.

Chain of Cytochrome P450 2C9 (P11712 whole entry): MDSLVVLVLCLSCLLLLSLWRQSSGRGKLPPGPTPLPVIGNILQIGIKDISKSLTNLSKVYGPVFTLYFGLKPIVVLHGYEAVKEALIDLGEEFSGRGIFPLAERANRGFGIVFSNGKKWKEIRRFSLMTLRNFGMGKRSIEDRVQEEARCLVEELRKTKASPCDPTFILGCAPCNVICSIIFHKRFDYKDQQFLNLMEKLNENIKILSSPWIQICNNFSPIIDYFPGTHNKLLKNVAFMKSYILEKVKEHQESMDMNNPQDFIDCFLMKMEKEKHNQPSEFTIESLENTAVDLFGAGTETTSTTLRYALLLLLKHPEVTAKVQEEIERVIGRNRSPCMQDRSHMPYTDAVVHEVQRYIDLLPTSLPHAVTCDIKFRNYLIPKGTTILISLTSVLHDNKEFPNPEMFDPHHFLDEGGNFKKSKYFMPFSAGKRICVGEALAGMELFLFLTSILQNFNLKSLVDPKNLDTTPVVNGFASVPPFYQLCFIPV
Chain of CYP2C9 (P11712 whole entry): as above

`CN(C)C(=O)C(C)(C)C(c1ccc(Nc2ccc3ccccc3c2)cc1)n1ccnc1` (stereo unspecified): the midpoint of inhibition in data set [1], the IC50, lay at 75 nM. Also, the inhibition at 0.4 µM worked out at 11% in data set [2]; 95% in data set [3]; 52% in data set [4]; 21% in data set [5]; 29% in data set [6].

On to `COc1ccc2cc(Nc3ccc(C(n4ccnc4)C(C)(C)CO)cc3)ccc2c1` (stereo unspecified), for which, in data set [1], inhibition was half-maximal at 40 nM (IC50). Further, in [7], the “fold change (FC)” value is 3.7.

As to `CCCCOC(=O)C(C)(C)C(c1ccc(Nc2ccc3ccccc3c2)cc1)n1ccnc1` (stereo unspecified), the IC50 in [1] was 200 nM.

Take `CCOC(=O)C(C)(C)C(c1ccc(Nc2ccc3ccccc3c2)cc1)n1ccnc1` (stereo unspecified): half-maximal inhibition in data set [1] (IC50) was put at 0.35 nM. Also, the “fold change (FC)” value in data set [7] came out at 5.8. Also, the inhibition at 0.4 µM in [2] came out at 20%; in data set [3] it was 61%; in [4], 43%; in data set [5], 30%; in [6], 15%.

In [1], `CC(C)(C(=O)OCc1ccccc1)C(c1ccc(Nc2ccc3ccccc3c2)cc1)n1ccnc1` (stereo unspecified) yielded an IC50 of 400 nM.

Regarding `COC(=O)C(C)(C)C(c1ccc(Nc2ccc3ccccc3c2)cc1)n1ccnc1` (stereo unspecified), the result in [7] was Active. Moreover, the 50% inhibitory concentration (IC50) in [8] stood at 8000 nM. Further, the half-life in data set [9] was determined as 5.02 h.

With `COC(=O)C(C)(C)C(c1ccc(Nc2ccc3ccccc3c2)cc1)n1cncn1` (stereo unspecified), the IC50 is 0.35 nM in data set [1]; 10900 nM in data set [10]; 330 nM in data set [11]; 21400 nM in data set [8]; 3140 nM in [12]; 1800 nM in data set [13]. Moreover, in [14], the IC50 was found to be 0.3 nM. The “fold change (FC)” value in data set [7] was 5.2. Further, the inhibition at 0.4 µM in data set [2] was 10%; in data set [3], 22%; in [4], 38%; in data set [5], 16%; in [6], -2%. In data set [9], this compound gave a half-life of 3.73 h.

For `CNC(=O)C(C)(C)C(c1ccc(Nc2ccc3ccccc3c2)cc1)n1ccnc1` (stereo unspecified), the IC50 in [1] was found to be 12 nM. Also, in data set [7], the result was Active. Moreover, the inhibition at 0.4 µM in [2] stood at 15%; in data set [3], 86%; in [4], 45%; in [5] it was 14%; in data set [6], 13%.

Consider `CC(C)(C(=O)O)C(c1ccc(Nc2ccc3ccccc3c2)cc1)n1cncn1` (stereo unspecified), for which, in data set [1], the IC50 is over 1000 nM.

Turning to `CC(C)OC(=O)C(C)(C)C(c1ccc(Nc2ccc3ccccc3c2)cc1)n1ccnc1` (stereo unspecified), the IC50 in data set [1] amounted to 290 nM.

With `CC(C)NC(=O)C(C)(C)C(c1ccc(Nc2ccc3ccccc3c2)cc1)n1ccnc1` (stereo unspecified), in [1], inhibition was half-maximal at 120 nM (IC50). Compared with the last compound, the IC50 is about 2.4-fold lower.

For `c1ccc(C(c2ccc(Nc3ccc4ccccc4c3)cc2)n2ccnc2)cc1` (stereo unspecified), the IC50 in data set [1] amounted to 500 nM.

`CNC(=O)C(C)(C)C(c1ccc(Nc2ccc3ccccc3c2)cc1)n1cncn1` (stereo unspecified) gave an IC50 in data set [1] of 350 nM.

In data set [8], `C[C@H]([C@@H](c1ccc(Nc2nc3ccccc3s2)cc1)n1ccnc1)N(C)C` gave an IC50 of 11000 nM.

In turn, `CC(C)(C(N)=O)C(c1ccc(Nc2ccc3ccccc3c2)cc1)n1ccnc1` (stereo unspecified) had an IC50 in data set [1] of 50 nM. Also, in data set [7], the “fold change (FC)” value is listed as 4.1.

In [1], `CCCCCOC(=O)C(C)(C)C(c1ccc(Nc2ccc3ccccc3c2)cc1)n1ccnc1` (stereo unspecified) yielded an IC50 of 140 nM.

The compound `CC(C)(C(=O)O)C(c1ccc(Nc2ccc3ccccc3c2)cc1)n1ccnc1` (stereo unspecified) yielded an IC50 in [1] of 300 nM.

The values above are taken from ChEMBL document CHEMBL1828563, “Synthesis and biological evaluation of 3-(1H-imidazol- and triazol-1-yl)-2,2-dimethyl-3-[4-(naphthalen-2-ylamino)phenyl]propyl derivatives as small molecule inhibitors of retinoic acid 4-hydroxylase (CYP26)” (J Med Chem, 2011).
